Reference: the M2OR odorant receptor database

Assays:
Settings in all cases: stereoisomer not certain
UniProt A2ATE5 = target: T1, UniProt A2ATE5
T1 sequence (whole entry): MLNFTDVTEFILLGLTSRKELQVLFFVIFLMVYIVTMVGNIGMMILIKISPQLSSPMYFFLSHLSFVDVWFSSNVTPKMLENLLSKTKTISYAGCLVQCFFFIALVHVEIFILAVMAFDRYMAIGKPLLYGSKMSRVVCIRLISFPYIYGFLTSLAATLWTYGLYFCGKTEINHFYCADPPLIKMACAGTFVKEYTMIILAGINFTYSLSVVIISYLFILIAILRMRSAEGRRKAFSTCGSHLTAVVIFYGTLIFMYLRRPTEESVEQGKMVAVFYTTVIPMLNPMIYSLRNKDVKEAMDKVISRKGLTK
Outline: (§1)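 Each receptor–molecule pair is labelled responsive or non-responsive (inactive) according to whether the original authors judged the measured signal statistically different from baseline. The data were taken from the main text and supplementary material of published papers and checked for typos and inconsistencies. Assay methods differed by source, with transient luciferase assays in mammalian cell lines being common.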

UniProt A2AVB0 = target: T2, UniProt A2AVB0
T2 sequence (whole entry): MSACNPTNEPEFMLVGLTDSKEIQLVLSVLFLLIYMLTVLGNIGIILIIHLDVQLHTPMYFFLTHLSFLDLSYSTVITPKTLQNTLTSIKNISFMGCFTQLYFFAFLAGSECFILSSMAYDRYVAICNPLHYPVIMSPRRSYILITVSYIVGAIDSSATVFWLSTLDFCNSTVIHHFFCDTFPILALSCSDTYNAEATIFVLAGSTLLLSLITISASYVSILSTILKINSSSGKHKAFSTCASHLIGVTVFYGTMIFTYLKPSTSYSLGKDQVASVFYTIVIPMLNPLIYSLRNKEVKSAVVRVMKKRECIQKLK
Outline: as §1

UniProt E9PVX1 = target: T3, UniProt E9PVX1
T3 sequence (whole entry): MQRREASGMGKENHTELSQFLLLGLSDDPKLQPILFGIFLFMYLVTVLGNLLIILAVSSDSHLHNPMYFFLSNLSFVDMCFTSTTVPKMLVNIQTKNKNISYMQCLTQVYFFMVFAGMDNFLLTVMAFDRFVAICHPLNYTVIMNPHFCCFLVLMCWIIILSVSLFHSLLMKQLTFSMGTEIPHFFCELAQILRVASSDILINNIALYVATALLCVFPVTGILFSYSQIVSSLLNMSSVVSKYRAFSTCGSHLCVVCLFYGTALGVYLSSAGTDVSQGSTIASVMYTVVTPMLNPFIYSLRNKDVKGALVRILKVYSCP
Outline: as §1

UniProt E9PZ66 = target: T4, UniProt E9PZ66
T4 sequence (whole entry): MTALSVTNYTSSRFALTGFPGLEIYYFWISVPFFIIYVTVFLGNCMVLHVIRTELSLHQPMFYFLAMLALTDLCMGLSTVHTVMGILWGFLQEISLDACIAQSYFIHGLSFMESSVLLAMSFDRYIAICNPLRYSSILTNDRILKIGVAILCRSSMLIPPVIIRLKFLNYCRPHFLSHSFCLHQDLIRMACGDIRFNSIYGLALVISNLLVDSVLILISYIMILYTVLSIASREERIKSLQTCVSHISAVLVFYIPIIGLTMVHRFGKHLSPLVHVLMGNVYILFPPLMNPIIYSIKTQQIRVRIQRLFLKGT
Outline: as §1

UniProt E9Q4X7 = target: T5, UniProt E9Q4X7
T5 sequence (whole entry): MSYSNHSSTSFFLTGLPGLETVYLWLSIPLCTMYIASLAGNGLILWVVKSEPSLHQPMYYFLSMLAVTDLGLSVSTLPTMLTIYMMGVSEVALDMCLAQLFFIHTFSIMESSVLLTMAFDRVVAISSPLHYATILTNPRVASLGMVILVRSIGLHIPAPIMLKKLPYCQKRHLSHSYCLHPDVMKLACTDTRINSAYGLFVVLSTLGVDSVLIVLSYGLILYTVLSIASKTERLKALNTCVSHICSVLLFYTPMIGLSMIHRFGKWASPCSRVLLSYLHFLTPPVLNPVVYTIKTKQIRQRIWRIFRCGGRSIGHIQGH
Outline: as §1

UniProt E9Q546 = target: T6, UniProt E9Q546
T6 sequence (whole entry): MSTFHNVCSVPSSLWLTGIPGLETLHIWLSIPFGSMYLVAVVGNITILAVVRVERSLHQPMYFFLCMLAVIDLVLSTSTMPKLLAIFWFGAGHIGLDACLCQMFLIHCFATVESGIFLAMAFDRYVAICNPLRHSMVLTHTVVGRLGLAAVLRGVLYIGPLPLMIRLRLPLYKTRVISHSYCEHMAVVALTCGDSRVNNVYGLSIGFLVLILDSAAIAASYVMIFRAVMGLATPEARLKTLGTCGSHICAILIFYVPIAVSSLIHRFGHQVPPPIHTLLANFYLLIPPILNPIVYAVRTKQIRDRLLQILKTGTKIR
Outline: as §1

UniProt E9Q6Z7 = target: T7, UniProt E9Q6Z7
T7 sequence (whole entry): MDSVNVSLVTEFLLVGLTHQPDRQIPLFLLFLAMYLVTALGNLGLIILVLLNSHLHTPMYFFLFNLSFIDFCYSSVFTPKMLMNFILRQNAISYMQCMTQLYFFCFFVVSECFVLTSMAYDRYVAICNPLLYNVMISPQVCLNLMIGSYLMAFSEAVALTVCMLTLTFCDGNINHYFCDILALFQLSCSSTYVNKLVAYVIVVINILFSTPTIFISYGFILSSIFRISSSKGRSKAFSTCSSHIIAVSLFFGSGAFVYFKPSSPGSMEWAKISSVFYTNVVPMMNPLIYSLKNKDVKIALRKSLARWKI
Outline: as §1

UniProt E1BM68 = target: T8, UniProt E1BM68
T8 sequence (whole entry): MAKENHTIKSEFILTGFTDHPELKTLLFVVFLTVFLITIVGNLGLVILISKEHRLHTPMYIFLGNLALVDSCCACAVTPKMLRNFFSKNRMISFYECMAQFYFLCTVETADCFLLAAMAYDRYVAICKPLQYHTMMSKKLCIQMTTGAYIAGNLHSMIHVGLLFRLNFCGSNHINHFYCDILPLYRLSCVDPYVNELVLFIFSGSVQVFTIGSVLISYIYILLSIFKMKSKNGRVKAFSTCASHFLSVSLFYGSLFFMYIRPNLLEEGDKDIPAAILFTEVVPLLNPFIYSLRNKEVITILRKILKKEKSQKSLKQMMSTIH
Outline: as §1

UniProt E9QAT7 = target: T9, UniProt E9QAT7
T9 sequence (whole entry): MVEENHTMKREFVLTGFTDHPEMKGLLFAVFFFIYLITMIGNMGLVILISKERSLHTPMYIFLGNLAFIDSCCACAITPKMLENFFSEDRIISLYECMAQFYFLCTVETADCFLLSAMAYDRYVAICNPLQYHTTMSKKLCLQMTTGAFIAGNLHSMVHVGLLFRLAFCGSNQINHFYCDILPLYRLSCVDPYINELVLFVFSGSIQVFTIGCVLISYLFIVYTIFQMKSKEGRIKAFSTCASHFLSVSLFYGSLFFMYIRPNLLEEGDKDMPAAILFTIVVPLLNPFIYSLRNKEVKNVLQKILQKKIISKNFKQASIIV
Outline: as §1

UniProt A2AVB5 = target: T10, UniProt A2AVB5
T10 sequence (whole entry): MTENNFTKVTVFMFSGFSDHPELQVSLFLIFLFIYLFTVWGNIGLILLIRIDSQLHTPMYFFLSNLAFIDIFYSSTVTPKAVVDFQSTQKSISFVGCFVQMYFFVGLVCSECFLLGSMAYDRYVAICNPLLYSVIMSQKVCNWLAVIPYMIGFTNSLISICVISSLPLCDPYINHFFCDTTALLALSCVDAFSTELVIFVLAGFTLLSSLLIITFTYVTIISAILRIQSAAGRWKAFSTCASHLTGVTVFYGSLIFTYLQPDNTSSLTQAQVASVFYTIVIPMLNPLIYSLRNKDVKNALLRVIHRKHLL
Outline: as §1

UniProt B2RVX8 = target: T11, UniProt B2RVX8
T11 sequence (whole entry): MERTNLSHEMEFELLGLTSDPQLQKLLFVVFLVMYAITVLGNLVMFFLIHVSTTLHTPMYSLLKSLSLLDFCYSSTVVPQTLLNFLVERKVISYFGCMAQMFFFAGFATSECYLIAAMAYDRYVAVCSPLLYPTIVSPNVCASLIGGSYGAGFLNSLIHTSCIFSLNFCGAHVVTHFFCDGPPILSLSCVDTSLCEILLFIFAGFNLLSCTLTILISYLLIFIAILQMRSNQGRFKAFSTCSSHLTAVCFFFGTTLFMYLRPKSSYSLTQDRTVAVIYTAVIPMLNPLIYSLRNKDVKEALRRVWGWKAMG
Outline: as §1

UniProt E9PX47 = target: T12, UniProt E9PX47
T12 sequence (whole entry): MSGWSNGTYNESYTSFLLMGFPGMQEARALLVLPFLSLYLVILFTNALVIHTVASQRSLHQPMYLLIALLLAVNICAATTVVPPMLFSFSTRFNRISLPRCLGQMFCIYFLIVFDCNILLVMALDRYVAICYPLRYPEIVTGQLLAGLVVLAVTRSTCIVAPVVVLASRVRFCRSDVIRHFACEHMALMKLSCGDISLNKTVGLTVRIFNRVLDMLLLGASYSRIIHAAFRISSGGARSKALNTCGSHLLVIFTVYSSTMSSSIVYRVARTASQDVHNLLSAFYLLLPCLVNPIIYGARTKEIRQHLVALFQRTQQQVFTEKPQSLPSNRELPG
Outline: as §1

UniProt K7N609 = target: T13, UniProt K7N609
T13 sequence (whole entry): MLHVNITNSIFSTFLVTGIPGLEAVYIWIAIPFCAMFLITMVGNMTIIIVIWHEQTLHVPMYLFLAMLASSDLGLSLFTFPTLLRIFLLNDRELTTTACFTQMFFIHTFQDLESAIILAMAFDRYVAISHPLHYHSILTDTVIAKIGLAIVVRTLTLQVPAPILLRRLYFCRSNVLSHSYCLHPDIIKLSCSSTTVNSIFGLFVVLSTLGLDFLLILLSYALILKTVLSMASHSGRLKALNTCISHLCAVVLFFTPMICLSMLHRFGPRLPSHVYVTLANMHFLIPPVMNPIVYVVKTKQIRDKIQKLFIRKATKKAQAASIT
Outline: as §1

UniProt E9Q9Z6 = target: T14, UniProt E9Q9Z6
T14 sequence (whole entry): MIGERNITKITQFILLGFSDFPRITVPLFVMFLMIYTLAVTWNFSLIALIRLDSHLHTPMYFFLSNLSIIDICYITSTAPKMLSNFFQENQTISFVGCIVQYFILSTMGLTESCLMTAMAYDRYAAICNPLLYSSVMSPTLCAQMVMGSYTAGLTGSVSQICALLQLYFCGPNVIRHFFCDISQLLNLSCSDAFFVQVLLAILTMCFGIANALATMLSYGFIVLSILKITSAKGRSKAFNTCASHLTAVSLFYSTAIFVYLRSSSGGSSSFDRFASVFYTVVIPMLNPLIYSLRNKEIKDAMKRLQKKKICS
Outline: as §1

UniProt A2AVA9 = target: UniProt A2AVA9
Outline: as §1

UniProt A2AVC3 = target: UniProt A2AVC3
Outline: as §1

UniProt E9PXH6 = target: UniProt E9PXH6
Outline: as §1

UniProt E9Q891 = target: UniProt E9Q891
Outline: as §1

UniProt K7N5T5 = target: UniProt K7N5T5
Outline: as §1

UniProt E9PXN3 = target: T15, UniProt E9PXN3
T15 sequence (whole entry): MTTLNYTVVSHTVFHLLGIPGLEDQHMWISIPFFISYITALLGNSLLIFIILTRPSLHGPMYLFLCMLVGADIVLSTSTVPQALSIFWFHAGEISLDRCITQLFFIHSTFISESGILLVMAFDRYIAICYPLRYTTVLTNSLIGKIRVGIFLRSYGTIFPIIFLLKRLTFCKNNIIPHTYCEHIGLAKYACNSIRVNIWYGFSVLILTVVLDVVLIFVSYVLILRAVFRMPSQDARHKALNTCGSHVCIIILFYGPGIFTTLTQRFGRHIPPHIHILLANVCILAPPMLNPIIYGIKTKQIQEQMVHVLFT
Outline: as §1

Measured: odorant receptor agonist call

Sequence of UniProt K7N5T5 (K7N5T5 as listed by the source): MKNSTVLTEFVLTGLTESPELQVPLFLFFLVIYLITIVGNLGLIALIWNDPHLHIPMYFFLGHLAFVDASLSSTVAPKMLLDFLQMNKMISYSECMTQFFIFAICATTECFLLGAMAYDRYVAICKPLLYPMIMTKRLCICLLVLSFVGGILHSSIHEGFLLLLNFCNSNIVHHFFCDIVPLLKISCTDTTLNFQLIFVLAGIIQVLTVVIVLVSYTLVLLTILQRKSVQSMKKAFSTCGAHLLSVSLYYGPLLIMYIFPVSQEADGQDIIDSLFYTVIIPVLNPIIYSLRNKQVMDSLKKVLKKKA
Sequence of UniProt E9Q891 (E9Q891 as listed by the source): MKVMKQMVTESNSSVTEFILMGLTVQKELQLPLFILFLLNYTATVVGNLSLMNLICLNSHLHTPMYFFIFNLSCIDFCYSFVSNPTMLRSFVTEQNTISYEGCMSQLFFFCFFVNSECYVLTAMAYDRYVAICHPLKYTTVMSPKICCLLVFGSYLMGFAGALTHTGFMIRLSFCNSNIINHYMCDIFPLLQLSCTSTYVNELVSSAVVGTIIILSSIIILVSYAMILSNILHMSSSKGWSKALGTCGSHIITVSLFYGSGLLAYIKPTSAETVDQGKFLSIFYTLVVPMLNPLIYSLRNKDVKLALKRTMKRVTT
Sequence of UniProt A2AVC3 (A2AVC3 as listed by the source): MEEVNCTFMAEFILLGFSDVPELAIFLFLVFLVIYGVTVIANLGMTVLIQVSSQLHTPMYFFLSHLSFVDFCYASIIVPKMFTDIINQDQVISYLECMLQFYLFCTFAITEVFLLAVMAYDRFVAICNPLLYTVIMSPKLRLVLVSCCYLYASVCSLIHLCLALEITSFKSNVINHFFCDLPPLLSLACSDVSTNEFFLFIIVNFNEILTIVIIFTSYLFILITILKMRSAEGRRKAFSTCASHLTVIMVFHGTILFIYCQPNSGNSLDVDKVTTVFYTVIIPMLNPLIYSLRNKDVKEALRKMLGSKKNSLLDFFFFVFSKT
Sequence of UniProt A2AVA9 (A2AVA9 as listed by the source): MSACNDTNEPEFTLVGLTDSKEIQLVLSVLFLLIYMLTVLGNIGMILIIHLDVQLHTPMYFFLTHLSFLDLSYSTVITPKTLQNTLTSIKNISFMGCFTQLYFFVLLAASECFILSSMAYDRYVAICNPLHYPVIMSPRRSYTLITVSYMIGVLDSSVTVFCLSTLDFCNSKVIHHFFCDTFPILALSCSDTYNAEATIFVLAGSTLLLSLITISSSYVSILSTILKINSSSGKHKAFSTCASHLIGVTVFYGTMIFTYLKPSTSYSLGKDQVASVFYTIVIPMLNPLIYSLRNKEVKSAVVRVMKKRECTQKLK
Sequence of UniProt E9PXH6 (E9PXH6 as listed by the source): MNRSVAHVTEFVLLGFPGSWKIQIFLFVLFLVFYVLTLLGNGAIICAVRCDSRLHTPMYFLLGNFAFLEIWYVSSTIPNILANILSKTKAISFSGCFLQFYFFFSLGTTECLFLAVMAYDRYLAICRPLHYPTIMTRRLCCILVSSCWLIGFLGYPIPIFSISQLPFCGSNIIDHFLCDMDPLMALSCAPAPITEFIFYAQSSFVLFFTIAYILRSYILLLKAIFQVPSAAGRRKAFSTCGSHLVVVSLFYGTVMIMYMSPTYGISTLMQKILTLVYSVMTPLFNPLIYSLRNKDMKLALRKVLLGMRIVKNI

CCOC(=O)CC(C)C
inactive: UniProt A2ATE5 | UniProt A2AVB0 | UniProt E9PVX1 | UniProt E9PZ66 | UniProt E9Q4X7 | UniProt E9Q546 | UniProt E9Q6Z7

CCC=CCCC=CC=O
inactive: UniProt A2ATE5 | UniProt A2AVB0 | UniProt E9PVX1 | UniProt E9PZ66 | UniProt E9Q4X7 | UniProt E9Q546 | UniProt E9Q6Z7

OCCCCCCCCCO
inactive: UniProt A2ATE5 | UniProt A2AVB0 | UniProt E9PVX1 | UniProt E9PZ66 | UniProt E9Q4X7 | UniProt E9Q546 | UniProt E9Q6Z7

CCc1nccnc1C
active: UniProt E1BM68
inactive: UniProt E9QAT7

CCc1occc(=O)c1O
active: UniProt A2ATE5
inactive: UniProt A2AVB0 | UniProt E9PVX1 | UniProt E9PZ66 | UniProt E9Q4X7 | UniProt E9Q546 | UniProt E9Q6Z7

CCCCCCCC(=O)[O-].[H+]
inactive: UniProt A2AVB5 | UniProt B2RVX8 | UniProt E9PX47 | UniProt K7N609
active: UniProt E9Q546

Cc1ccc(OC(=O)C(C)C)cc1
inactive: UniProt A2ATE5 | UniProt A2AVB0 | UniProt E9PVX1 | UniProt E9PZ66 | UniProt E9Q4X7 | UniProt E9Q546 | UniProt E9Q6Z7

CCCCCC=CCCC=O
inactive: UniProt A2ATE5 | UniProt A2AVB0 | UniProt E9PVX1 | UniProt E9PZ66 | UniProt E9Q546 | UniProt E9Q6Z7
active: UniProt E9Q4X7

OCCc1ccccc1
inactive: UniProt A2ATE5 | UniProt A2AVB0 | UniProt E9PVX1 | UniProt E9PZ66 | UniProt E9Q4X7 | UniProt E9Q546 | UniProt E9Q6Z7

CCCCCCC(C)O (stereo not drawn)
inactive: UniProt A2ATE5 | UniProt A2AVB0 | UniProt E9PVX1 | UniProt E9PZ66 | UniProt E9Q4X7 | UniProt E9Q546
active: UniProt E9Q6Z7

CC1CC=CCCCCCCCCCC(=O)C1 (stereo not drawn)
active: UniProt E9Q9Z6
inactive: UniProt A2ATE5 | UniProt A2AVB0 | UniProt E9PVX1 | UniProt E9PZ66 | UniProt E9Q4X7 | UniProt E9Q546 | UniProt E9Q6Z7

O=c1ccc2ccccc2o1
inactive: UniProt A2AVC3 | UniProt B2RVX8 | UniProt E9Q546 | UniProt K7N5T5 | UniProt K7N609
active: UniProt A2AVA9 | UniProt A2AVB5 | UniProt E9PXH6 | UniProt E9Q891

CCCCOC(=O)CCC
inactive: UniProt E9PX47 | UniProt E9PXN3

CCCCCCCCCCCC(=O)O
active: UniProt E9PXN3
